Active and inactive are the calls of the source. The calls are words filed in the database; no cut-off is given here.
Tests used:
[1] = biological target: T1, Butyrophilin subfamily 3 member A1 (Homo sapiens, UniProt O00481); test: Binding affinity to BTN3A1 in human Vgamma9 Vdelta2 T cells mixed with human K562 cells pretreated with compound for 4 hrs assessed as INF-gamma production measured after 20 hrs by ELISA
Method in brief: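 K562 target cells loaded with compound for 4 h, then washed. They were co-cultured with Vγ9Vδ2 T cells purified by negative selection, at 3:1 effector:target. After 20 h, supernatant interferon γ was measured by ELISA. EC₅₀ reported with 95% CI. Three independent experiments using ≥2 donors.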
Target sequence in this assay (O00481 whole entry): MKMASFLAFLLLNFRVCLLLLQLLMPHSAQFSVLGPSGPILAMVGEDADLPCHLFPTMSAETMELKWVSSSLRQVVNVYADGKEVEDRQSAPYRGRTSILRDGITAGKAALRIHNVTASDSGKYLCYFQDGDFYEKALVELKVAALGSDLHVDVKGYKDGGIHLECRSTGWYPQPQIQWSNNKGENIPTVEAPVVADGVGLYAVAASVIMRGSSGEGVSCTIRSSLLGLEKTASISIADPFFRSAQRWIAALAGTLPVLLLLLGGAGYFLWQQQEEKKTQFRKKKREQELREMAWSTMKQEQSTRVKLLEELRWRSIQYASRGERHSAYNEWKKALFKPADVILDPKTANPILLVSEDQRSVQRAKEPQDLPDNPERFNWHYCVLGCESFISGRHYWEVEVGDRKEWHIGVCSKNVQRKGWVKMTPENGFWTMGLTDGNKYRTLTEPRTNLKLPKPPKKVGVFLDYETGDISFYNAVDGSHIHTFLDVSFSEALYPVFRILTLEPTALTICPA

K562 = test: Cytotoxicity in human K562 cells assessed as reduction in cell viability incubated for 72 hrs by cell-QB reagent based assay; settings: K562, 72 h
Method in brief: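 K562 cells seeded at 0.5 × 10⁴ per well in RPMI and exposed to a range of compound concentrations, up to 100 µM, for 72 h. Cell-QB reagent was added for the final 2 h and read by fluorescence. Viability was expressed as % of untreated cells after subtracting a media-only blank. Three independent experiments.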

[2] = Stability in 50% pooled human plasma assessed as half life at 100 uM by LC-MS method; assay type: ADME, cell-free
Method in brief: (§1)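 Compound at 100 µM final in pooled human plasma diluted to 50% with PBS, pH 7.5. Analysed by positive-mode LC-MS on C18 with a water/acetonitrile gradient from 25 to 80% over 9 min. Fraction remaining came from peak integration, and half-life was calculated from it. Each point run 2–4 times.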

[3] = biological target: T1, Butyrophilin subfamily 3 member A1; test: Binding affinity to BTN3A1 in human PBMC assessed as stimulation of Vgamma9 Vdelta2 T cells at 100 nM incubated for 3 days and measured after 11 days post compound removal by flow cytometry
Method in brief: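 Human PBMC exposed to compound at 100 nM for 3 days, then left to proliferate 11 days before counting Vγ9Vδ2 T cells. […] Negative control was cells with interleukin 2 and no compound. Data from 3 independent experiments.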
Target sequence in this assay (O00481 30-513 limits assumed): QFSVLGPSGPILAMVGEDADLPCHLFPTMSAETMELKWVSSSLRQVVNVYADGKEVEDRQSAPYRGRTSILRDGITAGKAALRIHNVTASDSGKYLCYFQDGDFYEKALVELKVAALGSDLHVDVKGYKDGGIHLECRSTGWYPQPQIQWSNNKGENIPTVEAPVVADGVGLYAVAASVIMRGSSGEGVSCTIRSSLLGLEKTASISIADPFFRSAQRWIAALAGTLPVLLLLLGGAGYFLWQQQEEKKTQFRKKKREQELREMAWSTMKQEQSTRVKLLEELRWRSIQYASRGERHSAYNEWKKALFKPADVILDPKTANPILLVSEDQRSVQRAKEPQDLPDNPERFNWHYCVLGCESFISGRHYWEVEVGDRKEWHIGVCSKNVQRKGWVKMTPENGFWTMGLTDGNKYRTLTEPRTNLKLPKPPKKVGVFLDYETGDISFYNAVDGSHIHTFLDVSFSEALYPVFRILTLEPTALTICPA

[4] = biological target: T1, Butyrophilin subfamily 3 member A1; test: Binding affinity to BTN3A1 in human PBMC assessed as stimulation of Vgamma9 Vdelta2 T cells at 100 nM incubated for 3 days and measured after 11 days post compound removal by flow cytometry relative to (E)-dimethyl 5-hydroxy-4-methylpent-3-enylphosphonate
Target sequence in this assay (O00481 30-513 limits assumed): as above

[5] = biological target: T1, Butyrophilin subfamily 3 member A1; test: Binding affinity to BTN3A1 in human PBMC assessed as stimulation of Vgamma9 Vdelta2 T cells at 100 nM incubated for 3 days and measured after 11 days post compound removal by flow cytometry relative to sodium (E)-5-hydroxy-4-methylpent-3-enylphosphonate
Target sequence in this assay (O00481 30-513 limits assumed): as above

[6] = Stability in 50% pooled human plasma assessed as compound hydrolysis at 100 uM after 2 hrs by LC-MS method relative to control; assay type: ADME, cell-free; settings: read-out: Drug degradation
Method in brief: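 Compound at 100 µM final in pooled human plasma diluted to 50% with PBS, pH 7.5. Sampled at 2 h (also 24 h), then extracted into acetonitrile and debris spun down. Analysed by positive-mode LC-MS on C18 with a 25→80% acetonitrile gradient over 9 min. Fraction remaining from peak integration; 2–4 independent runs.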

[7] = Half life in human plasma; assay type: ADME, cell-free
Method in brief: as §1, with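 “7.5. Incubated for various times, including 2 and 24 h, then extracted with acetonitrile and centrifuged.” for “7.5.”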

| SMILES | EC50 [1] [nM] | IC50 (K562) [nM] | t1/2 [2] [h] | Activity [3] | Ratio EC50 [4] | Ratio EC50 [5] | metabolised at 2 h, 100 µM [6] [%] | half-life [7] [h] |
| --- | --- | --- | --- | --- | --- | --- | --- | --- |
| COC(=O)CNP(=O)(CC/C=C(\C)CO)Oc1cccc2ccccc12 (stereo unspecified) | 130 | 40000 | > 24 | Active | 12 | 9100 | – | – |
| CCOC(=O)CNP(=O)(CC/C=C(\C)CO)Oc1cccc2ccccc12 (stereo unspecified) | 62 | – | > 24 | Active | 15 | 11000 | – | – |
| Oc1cccc2ccccc12 [1-NAPHTHOL] | – | > 100000 | – | – | – | – | – | – |
| Oc1ccc2ccccc2c1 [BETANAPHTHOL] | – | > 100000 | – | – | – | – | – | – |
| CCOC(=O)CNP(=O)(CC/C=C(\C)CO)Oc1ccccc1 (stereo unspecified) | 170 | > 100000 | – | Active | – | – | – | – |
| C/C(=C\CCP(=O)(NCC(=O)OC(C)C)Oc1cccc2ccccc12)CO (stereo unspecified) | 290 | > 100000 | > 24 | Active | 16 | 12000 | – | – |
| C/C(=C\CCP(=O)(OCOC(=O)C(C)(C)C)OCOC(=O)C(C)(C)C)CO | – | – | 8.4 | Active | – | – | > 95 | – |
| C/C(=C\CCP(=O)(NCC(=O)OC(C)C)Oc1ccc2ccccc2c1)CO (stereo unspecified) | 210 | > 100000 | > 24 | Active | 6.6 | 4900 | – | – |
| COC(=O)CNP(=O)(CC/C=C(\C)CO)Oc1ccccc1 (stereo unspecified) | 460 | > 100000 | > 24 | Active | 3.6 | 2700 | – | – |
| Oc1ccccc1 [PHENOL] | – | > 100000 | – | – | – | – | – | – |
| COC(=O)CNP(=O)(CC/C=C(\C)CO)Oc1ccc2ccccc2c1 (stereo unspecified) | 120 | > 100000 | > 24 | Active | 9.3 | 6900 | – | – |
| C/C(=C\COP(=O)(O)OP(=O)(O)O)CO | – | – | – | Active | – | – | – | – |
| CCOC(=O)CNP(=O)(CC/C=C(\C)CO)Oc1ccc2ccccc2c1 (stereo unspecified) | 93 | – | > 24 | Active | 10 | 7500 | – | – |
| COc1ccc2cc(C(=O)OCOP(=O)(CC/C=C(\C)CO)OC)c(=O)oc2c1 (stereo unspecified) | – | – | – | – | – | – | – | 6 to 8 |
| C/C(=C\CCP(=O)(NCC(=O)OC(C)C)Oc1ccccc1)CO (stereo unspecified) | 740 | – | > 24 | Active | 4.9 | 3600 | – | – |

Source: ChEMBL document CHEMBL4196196, “Phosphonamidate Prodrugs of a Butyrophilin Ligand Display Plasma Stability and Potent Vγ9 Vδ2 T Cell Stimulation” (J Med Chem, 2018)
